Experimental data published in the RNAGym collection of RNA variant scans (doi:10.1126/science.aae0568).
Fewer inactive variants are shown than the library holds.

B1: tRNA (parent)
chain: GUUCCGUUGGCGUAAUGGUAACGCGUCUCCCUCCUAAGGAGAAGACUGCGGGUUCGAGUCCCGUACGGAACG

Variants of: B1
Assay: yeast fitness relative to wild type (ratio to wild type); higher = fitter; tRNA-Arg(CCU), competitive growth, 37 C, YPD
In short: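 For this measurement, the tRNA-Arg(CCU) gene was varied by chemical synthesis at a 3% per-site mutation rate across 69 sites, and each variant was placed at the native genomic locus in Saccharomyces cerevisiae. The pooled strains went through a 24-hour competition in YPD at 37°C in six parallel replicates, with amplicons from start and end populations read by 100-nucleotide paired-end sequencing. Darwinian fitness relative to wild type followed from the change in each genotype's frequency. Genotypes needed ≥ 100 starting reads, and estimates < 0.5 were set to 0.5.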
In the case of U3C A20U C30U A37G, the yeast fitness is reported as 0.633.
U3A G6A A14U C33G gave a yeast fitness of no more than 0.5.
Work on U3A C61U yielded a yeast fitness of 0.924.
In the case of U3A G17A C22U, the yeast fitness is reported as 0.559.
Work on U2G C5U A15U G17A U47G C49G C60G A70U yielded a yeast fitness of no more than 0.5.
Variant U3A U8C A36U U53G has a yeast fitness of no more than 0.5.
With U2G U19A A21G G39C C60G G67C the yeast fitness was no more than 0.5.
For U3A C5G A21U C22U G41A A43C G51C C66U G67U, the yeast fitness was no more than 0.5.
Variant U3A C5U C31A A45C C46G G52C has a yeast fitness of no more than 0.5.
For U3C A14G C30G A43C, the yeast fitness was no more than 0.5.
With U3A C66G the yeast fitness was 0.669.
Work on U3A A36U A43G G52C G63A G67U A70C yielded a yeast fitness of 0.557.
U2G C33U C34G U59A gave a yeast fitness of no more than 0.5.
Work on U2G A20C G48C yielded a yeast fitness of no more than 0.5.
In the case of U2G C5G C34G C49G, the yeast fitness is reported as 0.505.
Work on U3C A15G G68C yielded a yeast fitness of 0.618.
With U3A G10C G17C A37C G50C the yeast fitness was no more than 0.5.
In the case of U3A C30G C33U C55U, the yeast fitness is reported as no more than 0.5.
Work on U3C A15C U47G U54A G58A yielded a yeast fitness of no more than 0.5.
In the case of U2G C22U U32C G50C, the yeast fitness is reported as 0.658.
With U3C A40U the yeast fitness was 0.976.
Variant U2G U26G C30U U59G U64G G68A has a yeast fitness of no more than 0.5.
U3A G9C C46G showed a yeast fitness of 0.533.
U3A C4G G9A C11G gave a yeast fitness of no more than 0.5.
U2G C31G A57U A65G gave a yeast fitness of no more than 0.5.
Variant U3A C33U A40C has a yeast fitness of no more than 0.5.
For U2G C4U G52C, the yeast fitness was 0.516.
In the case of U3C A15G C60G C62U, the yeast fitness is reported as no more than 0.5.
In the case of U2G C22A G25C C33U A69C, the yeast fitness is reported as no more than 0.5.
Work on U3A C31U A40C U64A yielded a yeast fitness of no more than 0.5.
U2G C11U A20C A70C showed a yeast fitness of 0.667.
Variant U2G C46A G63C has a yeast fitness of 0.56.
U2G C5A C55U C61A showed a yeast fitness of no more than 0.5.
Variant U2G C4U A20C C30G has a yeast fitness of no more than 0.5.
U3A C5A C30G G38C C61A showed a yeast fitness of 0.655.
U3A C62U G63C gave a yeast fitness of no more than 0.5.
In the case of U3A C5A A45C G50C U64C, the yeast fitness is reported as 0.54.
Variant U3C A36G G39C C55U C66U has a yeast fitness of no more than 0.5.
Work on U3A A21C C24G C62G yielded a yeast fitness of 0.599.
Variant U3A C4G G68A has a yeast fitness of no more than 0.5.
U3A A21G A70C showed a yeast fitness of 1.05.
U2G A57U G67C showed a yeast fitness of no more than 0.5.
With U3A A20G C29U G48C the yeast fitness was no more than 0.5.
U3C A43C showed a yeast fitness of 1.04.
With U3A C5G G56U the yeast fitness was no more than 0.5.
For U3A C33G A43G G58A G67A A69U, the yeast fitness was no more than 0.5.
Work on U3A C4U U32C U64C yielded a yeast fitness of 0.877.
Variant U2G C4U G23C has a yeast fitness of 0.567.
Variant U3A G39C A45G G50A has a yeast fitness of no more than 0.5.
U3A C11U U13A G17C G18C A36C gave a yeast fitness of no more than 0.5.
Work on U3A A14U C60G C61U C62G A65U yielded a yeast fitness of no more than 0.5.
With U3A U26G the yeast fitness was 0.781.
In the case of U3A U19C, the yeast fitness is reported as 0.875.
For U2G G25C C29U C33U A40G G52A U59C A65U, the yeast fitness was 0.581.
U3A A57U A65C A69C showed a yeast fitness of 0.593.
Work on U2G G9C A70G yielded a yeast fitness of 0.585.
U3C A20G C24U G52A A57U C62A showed a yeast fitness of no more than 0.5.
U3A A14G C31G A37U A65U showed a yeast fitness of no more than 0.5.
U2G C22A G25A G56A gave a yeast fitness of no more than 0.5.
Variant U3C A14C has a yeast fitness of 0.703.
Work on U3A G41C C66A yielded a yeast fitness of 0.527.
With U3A C46U the yeast fitness was 1.
Work on U3A C5A G6C A15G U16A U26G C60G C61U yielded a yeast fitness of 0.514.
Variant U3A U19A C62U has a yeast fitness of 0.776.
U3A U26A C66U gave a yeast fitness of no more than 0.5.
U3A G12C C24G showed a yeast fitness of no more than 0.5.
In the case of U2G U7G U16C C24U C34U G50A U54C A65U, the yeast fitness is reported as no more than 0.5.
U3A C11G C61A gave a yeast fitness of no more than 0.5.
For U3A U32A G39A C49G C55U, the yeast fitness was no more than 0.5.
In the case of U3A C4A U8C C29G A37C A69C, the yeast fitness is reported as no more than 0.5.
With U3C C5G G9A C11G C66U the yeast fitness was no more than 0.5.
U3C A40G G58C A70U gave a yeast fitness of no more than 0.5.
For U3A G25A U26G, the yeast fitness was 0.535.
U2G C30U C46A gave a yeast fitness of 0.692.
Work on U2G C27A G67U yielded a yeast fitness of no more than 0.5.
U3A U28C C29G gave a yeast fitness of no more than 0.5.
U2G G18A C27A C30U A65U showed a yeast fitness of no more than 0.5.
In the case of U2G G12A C55U C61A, the yeast fitness is reported as no more than 0.5.
With U3A C4U C31A C66G G68C the yeast fitness was no more than 0.5.
Variant U2G U35A U54G has a yeast fitness of no more than 0.5.
Work on U2G G9C A20G A42C C46G C49U A69C yielded a yeast fitness of 0.576.
Variant U3C A45U U59C has a yeast fitness of 0.699.
Variant U3A G12C A21C A36C C49U A70U has a yeast fitness of no more than 0.5.
Work on U3A C33U G44A yielded a yeast fitness of no more than 0.5.
